According to ChEMBL document CHEMBL1127846, “Influence of amine substituents on 5-HT2A versus 5-HT2C binding of phenylalkyl- and indolylalkylamines” (J Med Chem, 1994):

Legend:
[1] = Receptor selectivity [3H]- ketanserin-labeled receptors versus [125I]- DOI-labeled receptors.
[2] = target: T1, 5-hydroxytryptamine receptor 2C (Rattus norvegicus, UniProt P08909); assay: Affinity against 5-hydroxytryptamine 2C receptor in J1 cells transfected with the rat 5-HT2C gene labeled with [3H]mesulergine.; assay type: cell-based
T1 sequence (P08909 whole entry): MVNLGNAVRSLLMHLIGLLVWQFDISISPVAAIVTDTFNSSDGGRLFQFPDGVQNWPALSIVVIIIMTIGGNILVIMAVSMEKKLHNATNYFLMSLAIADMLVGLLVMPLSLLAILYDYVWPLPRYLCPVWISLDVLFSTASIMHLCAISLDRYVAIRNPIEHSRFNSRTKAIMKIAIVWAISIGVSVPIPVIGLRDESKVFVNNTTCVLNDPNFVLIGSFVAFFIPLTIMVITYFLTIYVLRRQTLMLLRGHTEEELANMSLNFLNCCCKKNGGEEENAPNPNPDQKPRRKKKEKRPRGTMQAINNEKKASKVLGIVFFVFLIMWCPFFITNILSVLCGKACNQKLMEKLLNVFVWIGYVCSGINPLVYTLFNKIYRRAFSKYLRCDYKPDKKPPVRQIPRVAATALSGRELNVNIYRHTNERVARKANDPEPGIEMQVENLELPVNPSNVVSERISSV
How it was run: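 Homogenates of J1 cells carrying the rat 5-HT1C (5-HT2C) gene, labeled with [3H]mesulergine. Competing drug and radioligand incubated at 37 °C for 30 min, then filtered through glass-fiber filters and counted by liquid scintillation. Ki given as mean and SEM of at least two experiments, each done in triplicate.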

[3] = target: T2, 5-hydroxytryptamine receptor 2A (Homo sapiens, UniProt P28223); assay: Affinity against 5-hydroxytryptamine 2A receptor (K) labeled with [3H]ketanserin.
T2 sequence (P28223 whole entry): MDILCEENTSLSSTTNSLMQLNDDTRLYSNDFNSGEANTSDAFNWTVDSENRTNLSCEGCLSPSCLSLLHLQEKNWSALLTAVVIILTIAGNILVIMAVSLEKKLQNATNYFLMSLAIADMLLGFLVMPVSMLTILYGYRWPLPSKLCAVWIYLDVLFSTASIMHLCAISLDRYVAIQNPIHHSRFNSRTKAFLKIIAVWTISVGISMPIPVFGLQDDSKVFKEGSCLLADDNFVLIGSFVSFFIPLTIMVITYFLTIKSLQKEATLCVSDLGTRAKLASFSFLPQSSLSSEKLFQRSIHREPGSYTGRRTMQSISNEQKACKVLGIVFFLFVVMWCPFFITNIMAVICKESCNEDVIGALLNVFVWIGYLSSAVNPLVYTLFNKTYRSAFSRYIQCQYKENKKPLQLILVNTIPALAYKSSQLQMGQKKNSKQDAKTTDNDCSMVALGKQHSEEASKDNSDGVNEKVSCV

[4] = target: T2, 5-hydroxytryptamine receptor 2A; assay: Affinity against 5-hydroxytryptamine 2A receptor (D) labeled with [125I]DOI.
[5] = The compound evaluated for its receptor selectivity 5-HT2C receptors versus [125I]- DOI- labeled receptors
[6] = The compound evaluated for its receptor selectivity at [125I]- DOI- labeled receptors versus [3H]- ketanserin- labeled receptors,
How it was run: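 […] 5-HT2A receptors expressed in transfected GF6 cells, labeled in separate assays with [3H]ketanserin or [125I]DOI. Homogenates were incubated with radioligand and competing drug for 30 min at 37 °C, then filtered through glass-fiber filters and counted by liquid scintillation. Ki values are the mean and SEM of at least two experiments, each run in triplicate.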

Structure (SMILES)	Ratio [1]	Ki [2] [nM]	Ki [3] [nM]	Ki [4] [nM]	Ratio [5]	Ratio [6]
COc1ccc2[nH]cc(CCNCc3ccc(Cl)cc3)c2c1	5	4390	565	105	42	–
COc1ccc(CNCCc2c[nH]c3ccc(OC)cc23)cc1	6	1180	100	16	74	–
COc1cc(CCN2CCCCC2)c(OC)cc1Br	6	2530	895	154	16	–
CCNCCc1cc(OC)c(Br)cc1OC	8	1930	330	40	48	–
COc1cc(CCNCCCc2ccccc2)c(OC)cc1Br	4	310	84	23	13	–
COc1ccc2[nH]cc(CCNCCCCc3ccccc3)c2c1	2	1500	22	13	115	–
CNCCc1c[nH]c2ccc(OC)cc12	–	840	450	4.1	–	110
COc1cc(CCNCc2ccc([N+](=O)[O-])cc2)c(OC)cc1Br	5	1220	290	58	21	–
COc1ccc2[nH]cc(CCNCc3ccc(C)cc3)c2c1	4	1230	110	30	40	–
COc1cc(CCNCc2ccccc2)c(OC)cc1Br	53	90	16	0.3	300	–
COc1cc(CCN(C)C)c(OC)cc1Br	26	480	420	16	30	–
COc1cc(CCNCc2ccc(F)cc2)c(OC)cc1Br	7	360	30	3.4	80	–
COc1cc(CCNCc2ccc(I)cc2)c(OC)cc1Br	55	165	22	0.4	410	–
COc1cc(CCN)c(OC)cc1Br	–	–	34	1	–	–
COc1ccc2[nH]cc(CCN3CCCCC3)c2c1	–	> 10000	160	230	–	–
COc1cc(CCNCc2ccc(Cl)cc2)c(OC)cc1Br	7	715	110	15	48	–
COc1ccc2[nH]cc(CCNCc3ccc(I)cc3)c2c1	3	1770	400	120	15	–
COc1ccc2[nH]cc(CCNCCCc3ccccc3)c2c1	5	165	50	10	16	–
COc1cc(CCNCc2ccc(C)cc2)c(OC)cc1Br	2	225	23	14	16	–
COc1ccc(CNCCc2cc(OC)c(Br)cc2OC)cc1	1	215	16	13	17	–
COc1ccc2[nH]cc(CCNCc3ccc(Br)cc3)c2c1	52	100	5.2	0.1	1000	–
COc1ccc2[nH]cc(CCNCc3ccccc3)c2c1	10	370	55	5.3	70	–
COc1cc(CCNCc2ccc(Br)cc2)c(OC)cc1Br	4	48	1.6	0.4	120	–
CNCCc1cc(OC)c(Br)cc1OC	130	100	380	2.9	34	–
COc1cc(CCNCCCCc2ccccc2)c(OC)cc1Br	4	695	100	27	26	–
CCNCCc1c[nH]c2ccc(OC)cc12	–	2680	930	7.2	–	130
COc1cc(CCNCc2ccc(N)cc2)c(OC)cc1Br	3	1020	50	16	64	–
COc1ccc2[nH]cc(CCNCc3ccc(F)cc3)c2c1	10	3530	480	40	88	–
COc1ccc2[nH]cc(CCNCc3ccc(N)cc3)c2c1	5	6700	475	105	64	–
COc1ccc2[nH]cc(CCNCc3ccc([N+](=O)[O-])cc3)c2c1	30	9970	4260	140	70	–
